From ChEMBL document CHEMBL4428083, “Mitochondrial-Targeting MET Kinase Inhibitor Kills Erlotinib-Resistant Lung Cancer Cells” (ACS Med Chem Lett, 2016)
pIC50: −log10 of the molar value. Activity calls are given as the source filed them. No cut-off for these calls is given here.

Tests used:
[1] = Drug uptake in mitochondria of human HeLa cells at 4 uM after 3 hrs by MTR dye/Hoechst 33342 staining based confocal microscopy; type: ADME
Method in brief: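 HeLa cells were exposed to 4 μM compound for 3 h, then stained with MitoTracker Red and Hoechst 33342 and imaged by confocal microscopy. Intrinsic compound green fluorescence (Ex 460, Em 520 nm) was compared for overlap with MTR.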

[2] = target: Hepatocyte growth factor receptor (Homo sapiens) (UniProt P08581); assay: Inhibition of MET phosphorylation at Y1234/1235 in mitochondria isolated from compound treated erlotinib-resistant human HCC827B cells at 4 uM after 24 hrs by immunoblot analysis
Hepatocyte growth factor receptor (Homo sapiens), sequence (P08581 whole entry): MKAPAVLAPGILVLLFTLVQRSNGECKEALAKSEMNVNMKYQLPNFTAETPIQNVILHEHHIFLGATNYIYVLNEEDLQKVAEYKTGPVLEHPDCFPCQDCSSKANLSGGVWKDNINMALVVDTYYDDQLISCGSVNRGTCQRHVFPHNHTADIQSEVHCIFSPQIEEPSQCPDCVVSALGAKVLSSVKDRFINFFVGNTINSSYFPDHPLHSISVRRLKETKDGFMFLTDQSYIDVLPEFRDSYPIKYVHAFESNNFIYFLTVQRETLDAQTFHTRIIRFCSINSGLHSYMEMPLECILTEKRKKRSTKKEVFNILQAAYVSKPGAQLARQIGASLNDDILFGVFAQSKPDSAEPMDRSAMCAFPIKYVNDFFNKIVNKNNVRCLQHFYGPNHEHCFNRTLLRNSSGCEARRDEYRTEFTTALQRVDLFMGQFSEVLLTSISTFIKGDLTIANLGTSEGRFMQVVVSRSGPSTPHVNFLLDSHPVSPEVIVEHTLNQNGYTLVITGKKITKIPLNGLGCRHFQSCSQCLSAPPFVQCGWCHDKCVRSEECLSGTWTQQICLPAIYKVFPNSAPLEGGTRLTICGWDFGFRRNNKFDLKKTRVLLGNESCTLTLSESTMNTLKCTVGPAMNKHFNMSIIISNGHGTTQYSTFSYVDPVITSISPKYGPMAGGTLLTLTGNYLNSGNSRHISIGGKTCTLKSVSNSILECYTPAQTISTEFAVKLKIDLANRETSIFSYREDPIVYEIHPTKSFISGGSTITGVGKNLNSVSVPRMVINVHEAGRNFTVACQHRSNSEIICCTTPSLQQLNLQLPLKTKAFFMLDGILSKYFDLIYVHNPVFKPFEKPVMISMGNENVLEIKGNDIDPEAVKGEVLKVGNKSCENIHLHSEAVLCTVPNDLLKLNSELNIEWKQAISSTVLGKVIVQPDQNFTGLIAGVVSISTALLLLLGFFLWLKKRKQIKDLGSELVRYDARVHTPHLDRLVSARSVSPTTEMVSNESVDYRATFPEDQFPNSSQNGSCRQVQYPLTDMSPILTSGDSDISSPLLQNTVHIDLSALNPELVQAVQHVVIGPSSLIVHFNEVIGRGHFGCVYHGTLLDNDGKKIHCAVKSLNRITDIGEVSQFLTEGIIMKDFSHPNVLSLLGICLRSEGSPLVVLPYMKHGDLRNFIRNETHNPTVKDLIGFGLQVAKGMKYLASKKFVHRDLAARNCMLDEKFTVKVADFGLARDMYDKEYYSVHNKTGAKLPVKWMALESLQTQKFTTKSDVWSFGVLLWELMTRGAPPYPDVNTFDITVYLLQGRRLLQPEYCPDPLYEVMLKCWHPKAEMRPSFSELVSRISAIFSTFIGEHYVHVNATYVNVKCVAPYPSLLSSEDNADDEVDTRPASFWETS
Method in brief: (§1)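 HCC827B cells exposed to 4 μM compound for 24 h; whole-cell lysates and mitochondria then isolated from treated cells and immunoblotted for p-MET Y1234/1235. Each lane held 10 μg protein; loading controls were actin (whole cells) and SDHA (mitochondria).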

[3] = Drug uptake in mitochondria of erlotinib-resistant human HCC827B cells assessed as R1 gated population at 4 uM after 1 hr by FACS analysis (reference value: >98%); type: ADME
HCC827 [4] = assay: Induction of apoptosis in erlotinib-resistant human HCC827B cells assessed as increase in cleaved PARP level at 4 uM measured up to 60 hrs by immunoblot analysis; type: functional, cell-based
Method in brief: (§2)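 HCC827B cells treated with 4 μM compound; whole-cell lysates collected at 12, 24, 36, 48 and 60 h and immunoblotted for cleaved PARP and cleaved caspases 3 and 7. Control was untreated cells at 0 h; GAPDH was the loading control.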

[5] = target: Hepatocyte growth factor receptor (Homo sapiens) (UniProt P08581); assay: Inhibition of MET phosphorylation at Y1234/1235 in erlotinib-resistant human HCC827B cells at 4 uM after 24 hrs by immunoblot analysis; method in brief: as §1
[6] = target: Hepatocyte growth factor receptor (Homo sapiens) (UniProt P08581); assay: Inhibition of MET phosphorylation at Y1234/1235 in mitochondria isolated from erlotinib-resistant human HCC827B cells at 4 uM after 1 to 1.5 hrs by immunoblot analysis
Method in brief: (§3)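 Whole HCC827B cells, or mitochondria first purified from them, were treated separately with 4 μM compound for 1 and 1.5 h, then immunoblotted for p-MET Y1234/1235. Each lane held 10 μg protein; loading controls were SDHA for mitochondria and actin for whole cells.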

HCC827 [7] = assay: Effect on total MET expression level in erlotinib-resistant human HCC827B cells at 4 uM after 1 to 1.5 hrs by immunoblot analysis; type: ADME, cell-based; conditions: hcc827, 4 µM
HCC827 [8] = assay: Induction of apoptosis in erlotinib-resistant human HCC827B cells assessed as increase in cleaved caspase 7 level at 4 uM measured up to 60 hrs by immunoblot analysis; type: functional, cell-based; method in brief: as §2
[9] = Drug uptake in mitochondria of erlotinib-resistant human HCC827B cells assessed as R1 gated population at 4 uM after 1 hr by MTR staining based FACS analysis (reference value: >98%); type: ADME
[10] = target: Hepatocyte growth factor receptor (Homo sapiens) (UniProt P08581); assay: Inhibition of MET phosphorylation at Y1234/1235 in erlotinib-resistant human HCC827B cells at 4 uM after 1 to 1.5 hrs by immunoblot analysis; method in brief: as §3
HCC827 [11] = assay: Induction of apoptosis in erlotinib-resistant human HCC827B cells assessed as increase in cleaved caspase 3 level at 4 uM measured up to 60 hrs by immunoblot analysis; type: functional, cell-based; method in brief: as §2
TAMH = assay: Cytotoxicity against TAMH assessed as reduction in cell viability after 24 hrs by cell titer glo based luminescence assay; conditions: Mus musculus
Method in brief: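 TAMH (TGFα-transformed murine hepatocytes; stable, nontumorigenic, metabolically competent line) exposed to compound for 24 h; IC50 from viability.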

[12] = Effect on total MET expression level in mitochondria isolated from erlotinib-resistant human HCC827B cells at 4 uM after 1 to 1.5 hrs by immunoblot analysis; type: ADME
HCC827 [13] = assay: Cytotoxicity against erlotinib-resistant human HCC827B cells expressing MET assessed as reduction in cell viability after 72 hrs by MTT assay; type: functional, cell-based; conditions: HCC827, 72 h
Method in brief: (§4)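 Colorimetric tetrazolium assay after 72 h exposure; IC50 derived from viability. Comparisons between compounds by unpaired Student's t test.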

HCC827 [14] = assay: Cytotoxicity against erlotinib-sensitive human HCC827A cells assessed as reduction in cell viability after 72 hrs by MTT assay; type: functional, cell-based; conditions: HCC827, 72 h; method in brief: as §4
HCC827 [15] = assay: Cytotoxicity against erlotinib-sensitive human HCC827A cells assessed as cell viability at 1 uM after 72 hrs by MTT assay; type: functional; conditions: HCC827, 72 h, read-out: Activity
Method in brief: (§5)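 Colorimetric tetrazolium viability assay with erlotinib at 1 μM; % viability reported, n = 3.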

HCC827 [16] = assay: Cytotoxicity against erlotinib-resistant human HCC827B cells assessed as cell viability at 1 uM after 72 hrs by MTT assay; type: functional; conditions: HCC827, 72 h, read-out: Activity; method in brief: as §5

| Structure (SMILES) | Drug uptake [1] | inhibition [2] | Drug uptake [3] | Activity (HCC827 [4]) | inhibition [5] | inhibition [6] | Activity (HCC827 [7]) | Activity (HCC827 [8]) | Drug uptake [9] | inhibition [10] | Activity (HCC827 [11]) | pIC50 (TAMH) | Activity [12] | pIC50 (HCC827 [13]) | pIC50 (HCC827 [14]) | viability at 1 µM (HCC827 [15]) | viability at 1 µM (HCC827 [16]) |
| --- | --- | --- | --- | --- | --- | --- | --- | --- | --- | --- | --- | --- | --- | --- | --- | --- | --- |
| Cc1[nH]c(/C=C2\C(=O)Nc3ccc(S(=O)(=O)Cc4c(Cl)cccc4Cl)cc32)c(C)c1C(=O)NCC[P+](c1ccccc1)(c1ccccc1)c1ccccc1.[Br-] | Active | Active | 98% | Active | Active | inactive | Non-Toxic | Active | 95% | Active | Active | 4.82 | Non-Toxic | 5.28 | 4.78 |  |  |
| C#Cc1cccc(Nc2ncnc3cc(OCCOC)c(OCCOC)cc23)c1 [ERLOTINIB] |  |  |  |  |  |  |  |  |  |  |  |  |  |  |  | 22.4% | 72.4% |
| Cc1[nH]c(/C=C2\C(=O)Nc3ccc(S(=O)(=O)Cc4c(Cl)cccc4Cl)cc32)c(C)c1C(=O)N1CCC[C@@H]1CN1CCCC1 [PHA-665752] | Not Active | Active |  | Active |  | inactive | Non-Toxic | Active | 35% | Active | Active | 5.05 | Non-Toxic | 5.05 | 4.80 |  |  |
